Data from the M2OR odorant receptor database.

Experiments:
Details in all cases: stereoisomer not certain
O2AK2 S99N = tested on: O2AK2 S99N
How it was run: (§1)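 Each receptor–molecule pair is labelled responsive or non-responsive (inactive) according to whether the original authors judged the measured signal statistically different from baseline. The data were taken from the main text and supplementary material of published papers and checked for typos and inconsistencies. Assay methods differed by source, with transient luciferase assays in mammalian cell lines being common.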

O2T11 = tested on: O2T11
Chain of O2T11 (as listed by the source): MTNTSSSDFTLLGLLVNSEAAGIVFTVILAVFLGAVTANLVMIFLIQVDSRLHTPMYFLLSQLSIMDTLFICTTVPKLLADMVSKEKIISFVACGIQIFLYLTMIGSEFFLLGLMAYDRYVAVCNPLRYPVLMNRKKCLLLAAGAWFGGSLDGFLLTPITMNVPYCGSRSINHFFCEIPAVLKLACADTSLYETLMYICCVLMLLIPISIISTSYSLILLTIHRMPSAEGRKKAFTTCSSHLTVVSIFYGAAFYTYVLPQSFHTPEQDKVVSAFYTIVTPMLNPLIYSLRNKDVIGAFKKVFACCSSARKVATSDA
How it was run: as §1

O2T27 L36V V134D = tested on: O2T27 L36V V134D
How it was run: as §1

O2T29 Q24R = tested on: O2T29 Q24R
Chain of O2T29 Q24R (as listed by the source, stated change not applied): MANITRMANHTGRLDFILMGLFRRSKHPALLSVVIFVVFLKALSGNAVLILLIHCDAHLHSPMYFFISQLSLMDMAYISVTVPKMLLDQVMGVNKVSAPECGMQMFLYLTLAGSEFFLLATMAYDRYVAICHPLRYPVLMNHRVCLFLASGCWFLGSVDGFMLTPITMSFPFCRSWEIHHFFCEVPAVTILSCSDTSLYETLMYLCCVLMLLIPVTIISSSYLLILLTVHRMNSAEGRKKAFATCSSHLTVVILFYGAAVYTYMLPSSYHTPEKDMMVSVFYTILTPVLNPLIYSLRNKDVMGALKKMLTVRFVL
How it was run: as §1

O2T33 A169V = tested on: O2T33 A169V
Chain of O2T33 A169V (as listed by the source, stated change not applied): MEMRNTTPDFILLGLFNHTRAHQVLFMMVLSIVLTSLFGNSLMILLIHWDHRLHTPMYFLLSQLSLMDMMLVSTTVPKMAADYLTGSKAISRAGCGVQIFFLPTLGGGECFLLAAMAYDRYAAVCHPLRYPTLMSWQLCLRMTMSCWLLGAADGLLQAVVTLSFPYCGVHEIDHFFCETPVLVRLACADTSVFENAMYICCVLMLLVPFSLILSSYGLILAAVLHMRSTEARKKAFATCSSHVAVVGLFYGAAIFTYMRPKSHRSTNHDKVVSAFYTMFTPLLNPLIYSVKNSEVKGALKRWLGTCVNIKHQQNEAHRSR
How it was run: as §1

O2T33 G297E I309L = tested on: O2T33 G297E I309L
How it was run: as §1

O2T34 Q6P R267P = tested on: O2T34 Q6P R267P
How it was run: as §1

O2T34 R267P = tested on: O2T34 R267P
Chain of O2T34 R267P (as listed by the source, stated change not applied): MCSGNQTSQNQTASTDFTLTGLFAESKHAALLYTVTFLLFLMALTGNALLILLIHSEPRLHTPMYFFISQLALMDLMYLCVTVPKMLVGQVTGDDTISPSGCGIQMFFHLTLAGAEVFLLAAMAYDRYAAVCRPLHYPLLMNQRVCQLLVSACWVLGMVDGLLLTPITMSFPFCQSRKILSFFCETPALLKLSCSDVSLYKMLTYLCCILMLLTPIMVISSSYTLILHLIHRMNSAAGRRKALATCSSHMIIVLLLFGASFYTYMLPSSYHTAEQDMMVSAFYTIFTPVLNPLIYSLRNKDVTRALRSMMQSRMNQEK
How it was run: as §1

O4A47 = tested on: O4A47
Chain of O4A47 (as listed by the source): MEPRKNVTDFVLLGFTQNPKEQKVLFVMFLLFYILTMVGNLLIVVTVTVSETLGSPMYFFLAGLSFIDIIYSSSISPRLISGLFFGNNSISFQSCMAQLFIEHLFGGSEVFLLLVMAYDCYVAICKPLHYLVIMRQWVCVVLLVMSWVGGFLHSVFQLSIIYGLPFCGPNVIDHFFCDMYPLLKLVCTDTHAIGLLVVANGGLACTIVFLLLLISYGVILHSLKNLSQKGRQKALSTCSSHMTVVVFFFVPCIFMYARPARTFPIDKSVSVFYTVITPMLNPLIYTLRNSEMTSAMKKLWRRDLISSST
How it was run: as §1

O4C46 S240F C252Y K288R = tested on: O4C46 S240F C252Y K288R
How it was run: as §1

O4F15 A272T = tested on: O4F15 A272T
Chain of O4F15 A272T (as listed by the source, stated change not applied): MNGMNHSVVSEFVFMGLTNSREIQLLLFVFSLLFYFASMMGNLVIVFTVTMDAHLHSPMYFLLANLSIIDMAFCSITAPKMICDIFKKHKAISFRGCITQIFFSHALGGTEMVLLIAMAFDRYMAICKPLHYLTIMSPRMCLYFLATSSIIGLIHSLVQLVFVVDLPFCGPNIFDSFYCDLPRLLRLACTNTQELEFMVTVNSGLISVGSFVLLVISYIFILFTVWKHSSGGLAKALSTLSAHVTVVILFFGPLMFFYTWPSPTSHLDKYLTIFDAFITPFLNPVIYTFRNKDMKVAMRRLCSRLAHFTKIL
How it was run: as §1

O4F15 S149F = tested on: O4F15 S149F
Chain of O4F15 S149F (as listed by the source, stated change not applied): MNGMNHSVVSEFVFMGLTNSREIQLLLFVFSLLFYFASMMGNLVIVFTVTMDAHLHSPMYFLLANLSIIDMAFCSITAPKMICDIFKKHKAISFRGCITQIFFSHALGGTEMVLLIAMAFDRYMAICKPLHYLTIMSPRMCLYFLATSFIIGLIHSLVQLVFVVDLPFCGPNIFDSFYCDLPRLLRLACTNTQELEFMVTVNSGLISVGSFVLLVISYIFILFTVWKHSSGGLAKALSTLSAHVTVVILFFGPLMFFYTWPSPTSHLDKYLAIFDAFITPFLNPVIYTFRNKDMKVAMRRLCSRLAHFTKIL
How it was run: as §1

O4F17 [1] = tested on: O4F17
How it was run: as §1
Target sequence in this assay (as listed by the source): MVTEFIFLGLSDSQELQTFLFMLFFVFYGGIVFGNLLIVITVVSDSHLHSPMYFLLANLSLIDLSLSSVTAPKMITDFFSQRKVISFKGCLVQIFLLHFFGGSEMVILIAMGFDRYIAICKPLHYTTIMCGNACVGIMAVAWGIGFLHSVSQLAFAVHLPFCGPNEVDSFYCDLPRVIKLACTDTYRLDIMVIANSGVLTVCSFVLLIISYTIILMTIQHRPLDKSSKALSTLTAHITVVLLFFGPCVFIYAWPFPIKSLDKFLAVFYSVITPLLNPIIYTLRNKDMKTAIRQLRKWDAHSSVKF

O4F17 [2] = tested on: O4F17; remark: listed apart in the source
How it was run: as §1
Target sequence in this assay (as listed by the source): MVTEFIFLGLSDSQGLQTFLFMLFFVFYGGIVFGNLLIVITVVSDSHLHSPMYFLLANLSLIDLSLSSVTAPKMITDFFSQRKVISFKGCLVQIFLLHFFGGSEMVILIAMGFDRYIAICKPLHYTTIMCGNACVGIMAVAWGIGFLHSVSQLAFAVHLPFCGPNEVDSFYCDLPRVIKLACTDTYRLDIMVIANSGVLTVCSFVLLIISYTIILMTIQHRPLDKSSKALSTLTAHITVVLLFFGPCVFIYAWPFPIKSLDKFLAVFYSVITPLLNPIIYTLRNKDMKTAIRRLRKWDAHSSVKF

O4F21 F44L = tested on: O4F21 F44L
Chain of O4F21 F44L (as listed by the source, stated change not applied): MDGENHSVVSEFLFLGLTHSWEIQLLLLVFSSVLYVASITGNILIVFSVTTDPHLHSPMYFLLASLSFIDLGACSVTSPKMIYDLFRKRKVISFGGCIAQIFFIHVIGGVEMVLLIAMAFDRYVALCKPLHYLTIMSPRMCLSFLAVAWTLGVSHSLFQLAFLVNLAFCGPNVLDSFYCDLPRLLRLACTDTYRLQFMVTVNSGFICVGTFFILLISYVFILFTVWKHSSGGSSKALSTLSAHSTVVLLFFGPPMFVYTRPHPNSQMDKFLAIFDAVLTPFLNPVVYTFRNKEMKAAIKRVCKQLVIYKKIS
How it was run: as §1

O51A7 E8D = tested on: O51A7 E8D
Chain of O51A7 E8D (as listed by the source): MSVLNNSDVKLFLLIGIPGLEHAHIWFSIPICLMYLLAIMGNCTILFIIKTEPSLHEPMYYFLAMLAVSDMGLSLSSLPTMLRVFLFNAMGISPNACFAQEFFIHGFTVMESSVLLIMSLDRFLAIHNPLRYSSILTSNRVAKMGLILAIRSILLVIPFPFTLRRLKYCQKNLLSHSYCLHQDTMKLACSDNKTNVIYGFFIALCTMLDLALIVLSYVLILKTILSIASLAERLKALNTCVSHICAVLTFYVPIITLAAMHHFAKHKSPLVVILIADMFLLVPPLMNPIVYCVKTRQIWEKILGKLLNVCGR
How it was run: as §1

O51B2 C120R C209S P283S = tested on: O51B2 C120R C209S P283S
How it was run: as §1

O51B4 M147T = tested on: O51B4 M147T
Chain of O51B4 M147T (as listed by the source, stated change not applied): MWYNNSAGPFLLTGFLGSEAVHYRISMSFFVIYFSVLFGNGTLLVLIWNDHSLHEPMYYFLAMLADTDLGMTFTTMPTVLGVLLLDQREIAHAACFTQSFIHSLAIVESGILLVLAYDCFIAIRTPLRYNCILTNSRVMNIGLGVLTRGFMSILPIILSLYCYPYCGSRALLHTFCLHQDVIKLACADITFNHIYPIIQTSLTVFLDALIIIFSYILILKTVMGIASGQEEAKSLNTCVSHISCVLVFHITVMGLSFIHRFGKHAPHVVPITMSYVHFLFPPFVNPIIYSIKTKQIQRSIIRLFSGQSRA
How it was run: as §1

O51B4 = tested on: O51B4
Chain of O51B4 (as listed by the source): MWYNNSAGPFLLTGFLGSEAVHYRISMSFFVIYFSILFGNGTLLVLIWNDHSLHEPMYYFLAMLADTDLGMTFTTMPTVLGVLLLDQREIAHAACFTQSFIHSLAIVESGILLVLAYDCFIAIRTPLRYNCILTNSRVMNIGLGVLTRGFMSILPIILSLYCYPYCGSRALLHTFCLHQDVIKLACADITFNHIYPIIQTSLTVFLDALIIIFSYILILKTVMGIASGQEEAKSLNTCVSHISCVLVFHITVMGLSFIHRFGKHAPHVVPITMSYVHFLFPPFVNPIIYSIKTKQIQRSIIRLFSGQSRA
How it was run: as §1

O51B5 G5S I102T P160L = tested on: O51B5 G5S I102T P160L
How it was run: as §1

Measured: odorant receptor agonist call;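 note: active if original authors judged signal statistically different from baseline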

Chain of O2AK2 S99N (as listed by the source, stated change not applied): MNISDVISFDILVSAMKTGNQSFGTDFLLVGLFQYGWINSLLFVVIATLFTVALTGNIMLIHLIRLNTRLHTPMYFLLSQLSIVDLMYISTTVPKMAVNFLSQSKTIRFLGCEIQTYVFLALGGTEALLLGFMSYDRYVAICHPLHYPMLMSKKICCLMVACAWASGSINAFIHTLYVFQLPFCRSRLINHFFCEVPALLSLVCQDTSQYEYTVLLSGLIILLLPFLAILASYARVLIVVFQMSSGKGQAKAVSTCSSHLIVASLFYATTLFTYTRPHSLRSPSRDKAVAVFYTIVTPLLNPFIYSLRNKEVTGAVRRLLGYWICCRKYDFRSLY

C=CCOC(=O)Cc1ccccc1
inactive: all assays above
